# An excerpt weighted towards active compounds, which were near 3.4% of everything screened.
# MDM2 E3 inh: blocks human Mdm2 ubiquitin ligase activity; Q00987; cell-based MDM2 ubiquitination luciferase reporter, 2 h; 0 = plate control, 100 = twice control, blank-subtracted; signal enhancement, % at 5 µM; actives 0.11% (n = 210,000);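 active = signal enhancement of 30% or more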;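 note: luminescence tracks abundance of the self-degrading MDM2-luciferase fusion protein; higher signal means inhibition of MDM2 E3 ligase activity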
#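 Assay system: stable mammalian line carrying autodegrading MDM2–luciferase fusion reporter; Input: 2000 cells in each well; Compound dosing: single-point 5 µM; Schedule: 2 h compound exposure at 37 °C; Signal: SteadyLite luciferase luminescence after 15 min room-temperature reagent incubation; Evaluation: % luminescence enhancement versus blank-corrected plate control mean; Benchmarks: plate controls and plate blanks.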
# Cl transport mod: KCC2 (human) Cl- transport modulation; KCC2 cells, thallium flux FluoZin-2 fluorescence; B-score of Tl+ flux slope (higher = more flux/activation; lower = inhibition) at 10 µM; actives 2.2% (n = 190,000); AID 1456;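 active = thallium flux slope and its plate-corrected score both differing from the plate sample mean at a set confidence after two filtering rounds, in either direction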;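 note: slope of fluorescence scaled to starting intensity during 10 to 20 s after thallium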
# Redox H2O2 prof: compounds producing H2O2 with reducing agent – biochemical, NIH compound library profiling, artefact control for MLSCN library redox annotation, primary screen; actives 0.03% (n = 200,000); DTT-dependent redox cycling H2O2, phenol red/HRP absorbance; 100% = 100 µM peroxide control, 0% = buffer; activation, % at 10 µM; AID 878;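 active = activation of at least 50% relative to the plate's high and low controls in the primary single-dose screen; inactive = activation below 50%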;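 note: compound incubated with DTT at 0.8 mM final as the reducing agent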
# ROMK mod: human ROMK K+ channel modulation, primary screen; actives 2% (n = 130,000); B-score at 10 µM; Tet-inducible ROMK, thallium flux fluorescence; actives lie on both sides;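 active = signal ratio slope over the read window, or its plate-corrected B-score, at least 3 SD from the plate mean, either direction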;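 note: B-score of the F/F0 ratio slope over 7 to 12 s after thallium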
# PKD1 inh: blocks activity of human protein kinase D1. inhibition, % (concentration not given with the values). PKD1 kinase fluorescence polarization assay. Q15139. actives 0.056% (n = 200,000); in the data active = inhibition above about 50%
# Target sequence (Q15139 whole entry, looked up): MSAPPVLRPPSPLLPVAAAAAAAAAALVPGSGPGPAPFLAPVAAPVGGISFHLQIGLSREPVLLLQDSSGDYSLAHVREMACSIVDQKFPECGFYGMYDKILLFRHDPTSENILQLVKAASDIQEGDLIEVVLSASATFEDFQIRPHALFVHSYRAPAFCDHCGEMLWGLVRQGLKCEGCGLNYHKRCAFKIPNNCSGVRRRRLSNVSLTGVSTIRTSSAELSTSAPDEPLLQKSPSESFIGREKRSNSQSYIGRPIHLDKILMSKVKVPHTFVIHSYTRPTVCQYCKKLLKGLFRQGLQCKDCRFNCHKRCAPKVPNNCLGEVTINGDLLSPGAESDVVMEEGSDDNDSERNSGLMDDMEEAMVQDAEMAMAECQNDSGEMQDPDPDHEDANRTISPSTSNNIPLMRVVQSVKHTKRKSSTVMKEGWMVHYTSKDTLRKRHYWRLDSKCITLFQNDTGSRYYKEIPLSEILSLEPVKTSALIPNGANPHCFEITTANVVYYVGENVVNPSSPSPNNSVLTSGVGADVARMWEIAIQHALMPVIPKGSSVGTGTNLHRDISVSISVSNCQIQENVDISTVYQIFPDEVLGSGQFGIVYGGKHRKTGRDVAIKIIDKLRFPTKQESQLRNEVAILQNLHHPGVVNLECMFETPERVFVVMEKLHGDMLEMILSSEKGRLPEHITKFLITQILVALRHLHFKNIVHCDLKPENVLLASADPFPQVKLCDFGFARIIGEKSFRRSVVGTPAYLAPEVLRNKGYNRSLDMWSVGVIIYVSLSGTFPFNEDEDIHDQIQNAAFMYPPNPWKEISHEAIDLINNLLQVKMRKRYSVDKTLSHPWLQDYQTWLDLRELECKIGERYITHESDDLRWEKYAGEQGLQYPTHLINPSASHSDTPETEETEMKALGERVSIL
# p97 inhibitor: blocks human p97 ATPase activity. P55072. recombinant p97 ATPase, Kinase-Glo ATP luminescence, 3 h. inhibition, % at 8 µM. actives 0.42% (n = 220,000). AID 1481; in the data active = inhibition above about 15%;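 note: 0% = DMSO vehicle and 100% = wells lacking enzyme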
# KCC2 sec1: confirmation of human KCC2 transport modulators. shares compounds with Cl transport mod. HEK293-KCC2, thallium flux, FluoZin2 fluorescence; stronger effect = higher value. normalised thallium flux (F/F0 slope) at 10 µM. actives 15% (n = 3,700). AID 1713;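 active = thallium flux slope above the same plate's solvent-only control mean plus 3 SD; inconclusive = the two replicate wells disagree; inactive = no significant difference from solvent-only control wells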
# KCC2 bumet counter: thallium flux persisting under bumetanide in KCC2 cells, counter-screen secondary assay. shares compounds with Cl transport mod. HEK293-KCC2 + bumetanide/ouabain, thallium flux FluoZin2; stronger effect = higher value. normalized thallium flux at 10 µM. actives 49% (n = 3,700). AID 1714;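 active = thallium entry rate above the same plate's blocked-transporter control wells by more than 3 SD; inconclusive = the two repeat wells disagree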;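 note: raw slope of fluorescence over initial fluorescence between 10 and 20 s after thallium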
# KCC2 secondary2: confirmation of human KCC2 transport modulators | AID 1715 | actives 23% (n = 3,700) | normalized thallium flux at 10 µM | shares compounds with Cl transport mod | HEK293-KCC2, thallium flux FluoZin2 fluorescence; actives lie on both sides; F/F0 rise rate, 10–20 s post-thallium;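 active = thallium flux slope more than 3 SD above or below the plate's solvent-only control mean, mostly below; inconclusive = the two repeat wells disagreed; inactive = no significant shift from solvent-only controls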;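 note: raw slope with 0.1% DMSO as baseline and bumetanide as block control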
# HEK293 Tl flux: counter-screen for KCC2 modulators: effect in parental HEK293 cells; AID 1716; thallium flux rate (normalised fluorescence) at 10 µM; shares compounds with Cl transport mod; thallium flux FluoZin2, ouabain; baseline-ratio fluorescence slope, 10–20 s after thallium; actives 46% (n = 3,700);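 active = thallium flux rate significantly above the same plate's solvent-only control wells, beyond their mean plus 3 SD; inconclusive = the two replicate wells gave conflicting results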
# KCC2 retest ouab: modulates human KCC2 on retest with ouabain | HEK293-KCC2, thallium flux FluoZin2 fluorescence; bidirectional: low = inhibitor, high = activator | raw Tl+ flux slope (below DMSO = inhibition, above = activation) at 10 µM | shares compounds with Cl transport mod | actives 48% (n = 3,700);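 active = thallium flux slope beyond 3 SD from same-plate DMSO control mean in most replicates, usually higher, sometimes lower; inconclusive = repeat tests gave conflicting results; inactive = no significant difference from controls in most replicates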;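 note: slope of initial-normalized fluorescence between seconds 10 and 20 after thallium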
# HEK293 Tl flux2: acts in parental HEK cells, second KCC2 counter-screen | shares compounds with Cl transport mod | HEK293 parental, thallium flux FluoZin-2 fluorescence slope | thallium flux slope at 10 µM | actives 33% (n = 3,700);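 active = thallium flux slope above the same plate's solvent-control mean plus 3 SD in both duplicate wells; inconclusive = duplicate wells that disagreed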;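 note: run without ouabain in cells lacking the KCC2 cotransporter; slope of fluorescence scaled to its starting value between 10 and 20 s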
# * marks the source's active call; other numbers are inactive results; ? = inconclusive; / = no result given.
SMILES,MDM2 E3 inh,Cl transport mod,Redox H2O2 prof,ROMK mod,PKD1 inh,p97 inhibitor,KCC2 sec1,KCC2 bumet counter,KCC2 secondary2,HEK293 Tl flux,KCC2 retest ouab,HEK293 Tl flux2
CC(=O)NC(C)C(=O)OCC(=O)c1ccc(-c2ccccc2)cc1 (stereo not given),-17,-4.1*,-1,0,0,-4,0.0072,0.0051,?,0.0079,0.018,0.012
C=C(C)COc1ccc(-c2[nH]ncc2-c2ccccc2)c(O)c1,-15,-4.4*,-4,/,-1,-4,0.011,?,0.035,0.0073,0.023,0.01
O=C(CNC(=O)c1ccccc1C(=O)O)c1ccccc1,-8,0.3,2,/,-4,2,/,/,/,/,/,/
COc1ccc(/C(O)=C2\C(=O)C(=O)N(CCN3CCOCC3)C2c2ccccc2OC)cc1 (stereo not given),-9,-0.98,0,0.61,-4,2,/,/,/,/,/,/
ON/C=N/C(=S)Nc1ncc(C(F)(F)F)cc1Cl,-16,25*,0,0.32,-1,0,0.008,0.052*,0.058*,0.048*,0.052*,?
Cc1nn(CCO)c(N)c1C1(O)C(=O)Nc2c(Cl)cc(Cl)cc21 (stereo not given),-17,1.1,0,0.54,-8,0,/,/,/,/,/,/
COC(=O)c1ccccc1NC(=S)NC(=O)COc1ccccc1Cl,23,19*,0,-0.4,8,-5,0.023*,0.05*,?,0.012*,0.024*,0.016*
Cc1csc(NC(=O)c2nc3nccc(C)n3n2)n1,-24,0.3,0,0.5,-12,-6,/,/,/,/,/,/
C(=N\Nc1nc2ccccc2s1)/c1ccccn1,-90,6.9*,/,/,/,-29,0.0086,?,0.032,?,0.02,0.012
Cc1ccc(-n2nnnc2Sc2nc([N+](=O)[O-])nn2C)cc1,-12,0.22,1,/,-6,2,/,/,/,/,/,/
CCC(=NCc1ccc(Cl)c(Cl)c1)c1nc(-c2ccco2)oc1O,-6,-1.1,1,-0.91,-3,0,/,/,/,/,/,/
CCC(=O)N=c1sc2ccccc2n1-c1ccccc1,-13,-0.94,0,/,-1,5,/,/,/,/,/,/
CC(=O)NNC(=S)NC(=O)c1ccc(C)cc1,-27,2.1,0,/,1,0,/,/,/,/,/,/
CC1CCCCN1C(=O)CSc1nnc(-c2c[nH]c3ccccc23)o1 (stereo not given),4,-3.3*,-1,0.96,-16,-3,0.018,0.0048,0.023*,0.0074,0.015,0.01
O=C(O)/C=C/c1ccc(S(=O)(=O)NCc2cccnc2)cc1,/,3.8*,/,/,/,7,0.015,0.0045,0.029,0.0072,0.016,0.011
O=C1CC(C(=O)Nc2ccc(Cl)cc2[N+](=O)[O-])C2(CCCCC2)O1 (stereo not given),-3,0.34,0,/,2,-4,/,/,/,/,/,/
CCOC(=O)CC1Sc2ccccc2NC1=O (stereo not given),-12,0.22,3,0.08,-4,8,/,/,/,/,/,/
CCC(C)Cn1c(C)nc2ccccc21 (stereo not given),4,-0.33,1,-0.061,-7,1,/,/,/,/,/,/
CC(C)NC(=S)N=Nc1c(O)[nH]c2ccc(C(C)C)cc12,-19,4.1*,0,/,-4,4,0.0079,0.013*,0.032,0.015*,?,0.014*
COCCNC(=S)N/N=C(\C)c1ccc(Cl)c(Cl)c1,-8,6.6*,-2,-0.38,2,1,?,0.032*,0.036,?,0.029*,?
S=c1[nH]nc(-c2cccc(Cl)c2)n1/N=C/c1ccc(-c2ccccc2Br)o1,0,0.67,/,/,/,6,/,/,/,/,/,/
S=C(NCCc1ccccc1)NN=C1CCCCCC1,-10,9.4*,-1,-0.079,-1,-4,0.0076,0.016*,0.035,?,?,0.012
O=C(N/N=C/C(Br)=C/c1ccccc1)c1n[nH]c2c1CCC2,-1,/,0,1.9,-4,6,0.0077,0.0066,0.028,0.007,?,0.0099
Cc1cc2ccccc2n1CCNC(=O)C1CCCC1,-13,-0.084,2,/,8,2,/,/,/,/,/,/
O=C(NCC1CCCN(C(=O)c2cscn2)C1)c1ccc(-c2ccccc2)cc1 (stereo not given),-8,-5.3*,0,1.2,-4,-6,0.0053,0.0045,0.021*,?,0.012*,0.011
SMILES,MDM2 E3 inh,Cl transport mod,Redox H2O2 prof,ROMK mod,PKD1 inh,p97 inhibitor,KCC2 sec1,KCC2 bumet counter,KCC2 secondary2,HEK293 Tl flux,KCC2 retest ouab,HEK293 Tl flux2
CN(C)c1ccc(/C=N/NC(=O)CSc2ccccn2)cc1,-5,/,/,/,/,7,/,/,/,/,/,/
C[C@@H](C[C@@H](O)[C@H](O)C(C)(C)O)[C@@H]1CC[C@]2(C)C3=CC[C@H]4C(C)(C)C(=O)CC[C@]4(C)[C@H]3CC[C@@]12C,/,4.8*,1,0.49,-6,-4,0.0052,0.031*,0.031,0.0077,?,0.011
CC1CCCC(C(=O)OCc2ccccc2)N1 (stereo not given),5,-0.21,3,/,-4,3,/,/,/,/,/,/
Fc1ccc(/C=N/NC(=S)Nc2ccc(Cl)cc2Cl)cc1,/,7.6*,/,/,/,3,0.0099,0.018*,0.03,0.012*,0.029*,?
CN1CCN(C(=S)NC(=O)c2ccc(C(C)(C)C)cc2)CC1,1,11*,0,1,-8,1,0.0056,0.018*,0.03,0.016*,?,0.015*
COCC(=O)Nc1cc(OC)ccc1OC,-14,/,-1,/,-12,-4,0.01,?,0.035,?,0.023,?
CC(C)(C)NC(=O)C(c1ccncc1)N(Cc1ccco1)C(=O)c1ccc(-c2ccccc2)[nH]1 (stereo not given),-6,-5*,0,-1.9,0,4,0.0057,0.0052,0.024*,0.0076,?,0.011
O=[N+]([O-])c1ccc(S(=O)(=O)N/N=C/c2ccco2)cc1,-12,0.89,-1,-0.17,-2,0,/,/,/,/,/,/

# High-throughput results from PubChem.
